Bioassay records as filed in PubChem.
This is a sample that favours compounds with a hit; in the whole collection about 1.6% have one here.
CD11b adhes inh: inhibitors of human CD11b/CD18 binding to fibrinogen. K562 CD11b/CD18 adhesion to fibrinogen, ATPlite luminescence; Mn2+ added to activate the integrin. inhibition, % at 10 µM. 93,000 tested, 0.54% active. AID 1497;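 active = primary inhibition of 50% or more at 10 µM, then 40% or more on retest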
CD11b adhes enh: CD11b/CD18-fibrinogen binding enhancement. K562 CD11b/CD18 adhesion to fibrinogen, ATPlite luminescence. 93,000 tested, 0.07% active. AID 1499. P05107+P11215. activation, % at 10 µM;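 active = 10 µM primary screen giving 50% or more activity, confirmed by 40% or more on retest at that dose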
sEH inh: soluble epoxide hydrolase (human) inhibition. recombinant human sEH enzymatic activity assay. inhibition, % at 2 µM. 91,000 tested, 0.34% active; in the data active = inhibition above about 80%
Target sequence (P34913 whole entry, looked up): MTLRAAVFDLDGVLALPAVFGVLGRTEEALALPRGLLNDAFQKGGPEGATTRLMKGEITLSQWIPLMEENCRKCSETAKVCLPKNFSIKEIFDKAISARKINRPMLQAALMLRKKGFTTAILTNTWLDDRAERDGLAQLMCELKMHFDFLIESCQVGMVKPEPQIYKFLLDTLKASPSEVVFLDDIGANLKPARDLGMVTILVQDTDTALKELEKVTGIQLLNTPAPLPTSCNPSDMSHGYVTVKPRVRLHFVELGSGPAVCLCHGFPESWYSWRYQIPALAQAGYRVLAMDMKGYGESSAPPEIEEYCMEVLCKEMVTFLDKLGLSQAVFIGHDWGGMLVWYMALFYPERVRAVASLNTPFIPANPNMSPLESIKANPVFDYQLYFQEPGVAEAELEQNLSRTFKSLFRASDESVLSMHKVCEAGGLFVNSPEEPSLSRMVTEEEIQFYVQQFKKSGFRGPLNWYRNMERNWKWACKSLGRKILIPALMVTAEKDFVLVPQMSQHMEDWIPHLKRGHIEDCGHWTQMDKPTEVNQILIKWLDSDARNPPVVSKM
Smad3 inh: inhibitors of human Smad3 transcription factor binding; P84022; TR-FRET Smad3/Dy647-FoxH1 peptide binding, europium anti-His; inhibition, % at 25 µM; AID 630; 88,000 tested, 0.29% active;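 active = compounds that reduce the energy-transfer binding signal between the protein and its labelled peptide by more than half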;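 also: 0% = Smad3 plus labelled peptide maximal FRET and 100% = peptide-only background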
sEH act: increases human soluble epoxide hydrolase activity. 91,000 tested, 0.04% active. activation, % at 2 µM. AID 717. purified human sEH enzymatic activity, activator screen. P34913; in the data active = activation above about 37%
Rev-RRE block: disrupts HIV-1 Rev binding to RRE RNA | P05866 | Rev peptide-RRE RNA binding, FRET | inhibition, % at 8 µM | 97,000 tested, 0.79% active | AID 704;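 active = inhibition above the screen-wide mean plus 3 SD, cut at about 35% in these data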;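 also: 0% = median DMSO wells and 100% = median Neomycin B control wells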
Target sequence (P05866 whole entry, looked up): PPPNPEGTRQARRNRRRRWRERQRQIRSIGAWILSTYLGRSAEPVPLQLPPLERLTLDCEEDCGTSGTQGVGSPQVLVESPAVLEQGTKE
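Test system – labelled RRE RNA duplex and labelled Rev peptide · Reagent – labelled Rev peptide · Doses – one concentration, 8 µM nominal · Incubation – 5 + 15 min at 25 °C · Signal – FRET fluorescence readout · Read-out basis – % inhibition of FRET ratio versus controls · Control set – DMSO wells as 0% and neomycin B wells as 100% inhibition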
* = called active by the depositor; / = no result shown; [ ] = remark or other dose.

SMILES	CD11b adhes inh	CD11b adhes enh	sEH inh	Smad3 inh	sEH act	Rev-RRE block
N#C/C(=C/c1ccc(N2CCCCCC2)o1)c1ccc(Cl)cc1	1	2	6	-13	-6	97*[fluorescence artefact?]
N#CC(c1ccc(Cl)cc1)c1ccc2c(C(F)(F)F)cc(C(F)(F)F)nc2n1 (configuration not stated)	88*	-8	-4	7	2	0
Cc1cccc(CN2C(=O)N/C(=C/c3cc(C)n(-c4cc(C)ccn4)c3C)C2=O)c1	14	113	10	/	-8	9
O=C(c1ccccc1)C1C(=O)c2ccccc2C1=O	8	-3	/	7	/	7
Cc1ccc(Nc2nc3nonc3[nH]c2=O)cc1C	100*	-11	/	8	/	/
O=C(Nc1ccccc1)N1CCc2ccccc21	/	/	15	13	-16	5
O=S1(=O)[C@H]([C@H]2CC3c4ccccc4C2c2ccccc23)[C@@H](N2CCCCC2)[C@@H]1c1ccccc1	/	/	/	3	/	/
Cc1cccn2c(N)c(-c3ccccc3)nc12	/	/	0	2	-2	108*[fluorescence artefact?]
Cc1ccc(S(=O)(=O)O[C@H]2C[C@@H](C(C)(C)C)CC[C@@H]2c2ccccc2)cc1	/	/	/	3	/	/
CC([NH2+][O-])C(C)(C)NO (configuration not stated)	3	-4	-16	5	20	-1
CCOC(=O)C1=C(C)NC(=O)C(C(N)=O)C1c1ccccc1 (configuration not stated)	-6	-1	-41	2	37*	6
Cc1noc(C(=O)Nc2sc3c(c2C#N)CCC3)c1Cl	58*	-5	/	3	/	-1
CC(=O)c1cc(NC(=O)c2ccc(Cl)cc2)c(=O)oc1/C=C/N(C)C	-12	12	0	/	0	129*[fluorescence artefact?]
CCN(CC)c1ccc(/C=c2/sc3nnc(-c4ccccc4C)n3c2=O)cc1	-44	9	-8	12	10	118*[fluorescence artefact?]
CCCCn1c(NC(=O)CC)c(C#N)c2nc3ccccc3nc21	-7	35	-6	16	6	12
C1=C(CCNc2ncnc3c2[nH]c2ccccc23)CCCC1	100*	-9	/	/	/	/
C[C@H]1CCC/C=C\[C@@H]2C[C@H](OC(=O)CN(C)C)C[C@H]2[C@@H](O)/C=C\C(=O)O1	/	/	/	5	/	/
CN(C)/C=C/C(=O)c1ccc(Cl)cc1	/	/	5	/	-3	4
CC(Sc1nc2ccccc2s1)C(=O)Nc1nnc(C(C)C)s1 (configuration not stated)	17	0	-39	-17	37*	12
CCCn1c(CN2CCN(c3cccc(Cl)c3)CC2)nc2c1c(=O)n(C)c(=O)n2C	91*	-8	1	3	3	6
c1cn(-c2ncnc3sc4c(c23)CCCC4)cn1	-14	-2	/	6	/	1
Cc1n[nH]c(C)c1Sc1ccccc1N=Cc1cc(Cl)cc([N+](=O)[O-])c1O	57*	-6	12	2	-9	8
O=c1c[n+](CCCC[n+]2cc(=O)o[nH]2)[nH]o1	/	/	/	-7	/	/
O=C(O)[C@H]([C@H]1NCCS1)N1Cc2ccccc2C1	/	/	/	12	/	/
CC(C)(C[C@@]1(C)NC(=O)NC1=O)OCc1ccccc1	/	/	/	2	/	/
SMILES	CD11b adhes inh	CD11b adhes enh	sEH inh	Smad3 inh	sEH act	Rev-RRE block
COC(=O)c1ccc2c(c1)NC(=O)C1CCCN21 (configuration not stated)	/	/	/	56*[fluorescence artefact?]	/	/
O[C@H](CNc1ccccn1)c1ccccc1	/	/	/	-16	/	/
CC[n+]1c(/C=C2/C=C(C)CC(C)(C)C2)sc2ccc(OC)cc21	/	/	-10	/	10	19
CCc1cc(/C(Cc2ccccn2)=N\O)c(O)cc1O	50	-6	-3	-8	3	2
Cc1ccc(-c2nc3nc4ccccc4nc3n2Cc2ccco2)cc1	21	-3	/	64*	/	/
CCOC(=O)Oc1ccc2c(=O)c(Oc3cccc(C)c3)coc2c1	/	/	8	/	-10	2
CCC(CO)[n+]1c(C)cc(/C=C2\Sc3ccccc3N2Cc2ccccc2)cc1C (configuration not stated)	103*	-7	/	/	/	/
COc1ccc(CCN2C(=O)C3C4CC(C5C(C(=O)N/N=C\c6ccc(Cl)cc6)=NOC45)C3C2=O)cc1OC (configuration not stated)	-12	-2	94*	2	-94	6
COc1ccc(Cc2ccc3[nH]c(=O)cc(C)c3c2)cc1S(=O)(=O)O	/	/	/	19	/	/
CC(C)(C)c1cnnn1-c1ccc(NC(=O)c2ccc3c(c2)OCO3)cc1	-7	1	93*	-10	-93	9
S=C(Nc1ccccc1)N1N=CCC1c1ccccc1 (configuration not stated)	72*	-4	5	-7	-5	3
O=C1NC(=O)/C(=C\c2ccc(Oc3ccc([N+](=O)[O-])cn3)cc2)S1	56	-1	/	/	/	/
C[C@@H]1c2ccccc2Cn2cc3c(c21)C(=O)c1cccc(OP(=O)(O)OCc2ccccc2)c1C3=O	/	/	/	1	/	/
CCN(CC)c1ccc(/C=c2\sc3nnc(-c4ccccc4Cl)n3c2=O)cc1	16	6	7	-17	-8	134*[fluorescence artefact?]
COc1ccc(OC)c(-c2cc(C(=O)Nc3sc4c(c3C#N)CCC(C)C4)c3ccccc3n2)c1 (configuration not stated)	-10	93*	-20	/	18	8
CCOC(=O)C1=C(C)NC(=O)C(C(N)=O)C12CCCC2 (configuration not stated)	-11	0	1	-3	0	4
O=C(c1cc(Br)ccc1O)c1cc(Br)ccc1O	/	/	/	11	/	/
O=C1CC(=O)N(Cc2ccco2)C(=S)N1	-14	0	2	-1	-1	77*
Cc1ccc2[nH]c(=O)c(CN(CCc3ccccc3)Cc3nnnn3CC3CCCO3)cc2c1 (configuration not stated)	/	/	-10	-11	8	7
COc1ccc(OC)c(-n2c(=O)c3ccccc3c3ccccc3c2=O)c1	1	11	/	/	/	/
Cc1cc2nc(-c3ccc(SCC(=O)N4CCN(C(=O)c5ccco5)CC4)nc3)[nH]c2cc1C	/	/	81*	11	-81	-3
Clc1cccc(-c2nc(-c3ccccn3)no2)c1	49	-4	-10	-2	11	0
COc1ccc(OC)c(/C=N/NC(=O)c2csc3ccccc23)c1	/	/	84*	/	-84	1
N#CC[N+]1(Cc2ccccn2)CCCC1	/	/	/	1	/	/
CSc1nc(NCCOCCO)c2sc3nc(-c4ccco4)c4c(c3c2n1)CCC4	-18	68	/	-1	/	/
SMILES	CD11b adhes inh	CD11b adhes enh	sEH inh	Smad3 inh	sEH act	Rev-RRE block
Cc1cc(CN2CCCCC2)c(O)c(CN2CCCCC2)c1	/	/	/	25	/	/
CC1=CC(C)=Nc2ccccc2N1	-8	-5	-13	-9	7	47*
CC12COC3(C(=O)Nc4cccnc4)CC1CCC32C (configuration not stated)	-10	-2	2	6	2	44*
Cc1ccc(-c2nc(-c3ccccn3)no2)cc1	91*	-9	-2	/	6	8
O=C(Nc1cccc(F)c1)NC1CC2CCCC(C1)N2C1CC1 (configuration not stated)	-5	1	84*	5	-84	8
CCn1nc(C)c(/C=C2\CCCC3=C2OC(N)=C(C#N)C3c2c(C)nn(CC)c2C)c1C (configuration not stated)	1	-2	10	4	-10	47*
